{"data": "Measurements from different studies", "organism": "Staphylococcus aureus", "observed": "microbial growth"}
{"Compound": "O=C(O)CN1C(=O)/C(=C/c2c3ccccc3c(-c3ccc(N(c4ccccc4)c4ccccc4)cc3)c3ccccc23)SC1=S", "technique": "broth dilution", "strain": "ATCC43300", "MIC": "> 1000 µg/mL"}
{"Compound": "C/C=C(\\C)c1cc(O)c(C)c(OC(=O)c2c(C)c(Cl)c(O)c(Cl)c2O)c1", "technique": "broth dilution", "strain": "MRSA", "MIC": "4 µg/mL"}
{"Compound": "O=C(O)CN1C(=O)/C(=C/c2ccc(-c3ccc(N(c4ccccc4)c4ccccc4)cc3)cc2)NC1=S", "technique": "broth dilution", "strain": "ATCC6538", "MIC": "1.95 µg/mL"}
{"Compound": "C[C@@H](O)[C@H]1C(=O)N2C(C(=O)O)=C(S[C@@H]3CN[C@H](C(=O)N(C)C)C3)[C@H](C)[C@H]12", "strain": "MRSA", "MIC": "32 µg/mL"}
{"Compound": "C/C=C(\\C)c1cc(OC(=O)c2c(O)c(C)c(O)c(Cl)c2/C(C)=C/C)c(C)c(O)c1C(=O)O", "technique": "broth dilution", "strain": "16162", "MIC": "32 µg/mL"}
{"Compound": "C=CCn1c(-c2ccc(OC)c(OC)c2)nc2ccccc21", "technique": "broth dilution", "strain": "ATCC29213 MSSA", "MIC": "128 µg/mL"}
{"Compound": "CC(C)Oc1c(NC(=O)c2ccc(NC(=O)[C@H](CC(N)=O)NC(=O)c3ccc(NC(=O)c4ccc(C#N)cc4)cc3)cc2)ccc(C(=O)Nc2ccncc2)c1O", "strain": "ATCC29213", "MIC": "> 64 µg/mL"}
{"Compound": "C=CCOc1c(C)c(O)c(C(=O)/C=C/c2ccccc2)c(OC)c1C", "technique": "broth dilution", "strain": "ATCC25923", "MIC": "> 5000 µg/mL"}
{"Compound": "Cc1ccc(C(=O)Nc2ccc(CN3CCN(C)CC3)c(C(F)(F)F)c2)cc1C#Cc1cnc2cccnn12", "strain": "NCTC8325", "MIC": "> 30 µM"}
{"Compound": "Cc1nc(O)n2ncc(Cl)c2n1", "MIC": "> 128 µg/mL"}
{"Compound": "CN(C)C1CCN(C(=O)c2ccc(NC(=O)Nc3ccc(-c4nc(N5CCOCC5)nc(N5CCOCC5)n4)cc3)cc2)CC1", "strain": "NCTC8325", "MIC": "> 30 µM"}
{"Compound": "CC(C)Oc1c(NC(=O)c2ccc(NC(=O)[C@H](CC(N)=O)NC(=O)c3ccc(NC(=O)c4ccc(N)cc4)cc3)cc2)ccc(C(=O)Nc2ccc(C(=O)O)cc2)c1O", "strain": "ATCC29213", "MIC": "> 64 µg/mL"}
{"Compound": "C[C@@H](O)[C@H]1C(=O)N2C(C(=O)O)=C(S[C@@H]3CN[C@H](C(=O)N(C)C)C3)[C@H](C)[C@H]12", "technique": "broth dilution", "time": "24 h", "MIC": "0.0625 µg/mL"}
{"Compound": "C#CCCC1(CCOC(=O)c2ccc(NC(=O)Nc3ccc(Cl)c(C(F)(F)F)c3)cc2)N=N1", "strain": "NCTC8325", "MIC": "1 µM"}
{"Compound": "Cc1ccc(C)n1-c1ccc(-c2nnc(-c3ccccc3Cl)[nH]2)cc1", "technique": "broth dilution", "strain": "ATCC11632", "time": "18 h", "MIC": "2 µg/mL"}
{"Compound": "C#CCCCCC(=O)N1CCN(c2ccccc2)CC1", "strain": "NCTC8325", "MIC": "> 100 µM"}
{"Compound": "Cc1ccc2nc(-c3ccc(F)cc3)n(Cc3ccccc3)c2c1", "technique": "broth dilution", "strain": "ATCC29213 MSSA", "MIC": "64 µg/mL"}
{"Compound": "C[C@@H](Oc1cc(-n2cnc3ccc(CN4CCN(C)CC4)cc32)sc1C(N)=O)c1ccccc1C(F)(F)F", "strain": "NCTC8325", "MIC": "> 30 µM"}
{"Compound": "O=C1NN=C(N=Cc2ccc(O)cc2O)C1=NNn1c(-c2ccccc2)nc2ccccc2c1=O", "technique": "broth dilution", "time": "24 h", "MIC": "107 µM"}
{"Compound": "Fc1ccccc1NCc1ccc(Oc2ccccn2)cc1", "MIC": "1.6 µg/mL"}
{"Compound": "O=C(O)c1cc(Br)c(O)c(Br)c1", "MIC": "> 128 µg/mL"}
{"Compound": "O=C(NOCC(O)CO)c1cc(Br)c(F)c(F)c1Nc1ccc(I)cc1F (stereo not shown)", "strain": "NCTC8325", "MIC": "> 30 µM"}
